In ChEMBL document CHEMBL1139007 (J Med Chem, 2006):

Tests used:
[1] = target: T1, C-C chemokine receptor type 5 (Homo sapiens, UniProt P51681); test: Inhibition of replication of R5 HIV1 Ba-L in MOLT4/CCR5 cells; assay type: functional, cell-based; conditions: Human immunodeficiency virus 1, MOLT-4
Target sequence in this assay (P51681 whole entry, looked up): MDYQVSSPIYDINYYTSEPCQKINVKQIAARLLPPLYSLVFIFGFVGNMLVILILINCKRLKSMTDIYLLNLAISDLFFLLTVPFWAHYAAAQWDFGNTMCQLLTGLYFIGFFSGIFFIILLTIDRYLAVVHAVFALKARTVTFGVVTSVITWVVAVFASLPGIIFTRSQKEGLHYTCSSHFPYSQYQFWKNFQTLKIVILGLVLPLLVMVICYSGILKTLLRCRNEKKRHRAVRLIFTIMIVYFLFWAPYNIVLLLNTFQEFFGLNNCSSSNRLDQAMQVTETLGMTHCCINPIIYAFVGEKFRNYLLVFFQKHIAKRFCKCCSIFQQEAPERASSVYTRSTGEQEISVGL

[2] = target: T1, C-C chemokine receptor type 5; test: Displacement of [125I]RANTES from CCR5 expressed in CHO cells; assay type: cell-based
Target sequence in this assay (P51681 whole entry): as the sequence (P51681 whole entry, looked up) above

[3] = target: T1, C-C chemokine receptor type 5; conditions: Human immunodeficiency virus 1; Ba-L; MOLT-4; 5 nM
Target sequence in this assay (P51681 whole entry, looked up): as above

[4] = tested on: Human immunodeficiency virus 1; test: Inhibition of replication of R5 HIV1 CTV in PMBC; assay type: functional, organism-based; conditions: Human immunodeficiency virus 1, CTV
In short: (§1)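 PHA-stimulated PBMCs infected with clinical isolate (11-55 ng p24 per 4 × 10⁶ cells) for 4 h, washed to remove unadsorbed virus, then seeded at 2 × 10⁵ cells/well with a range of compound concentrations. On day 4 cells were split 1:2 into medium with the same compound level. IC50/IC90 for inhibition of replication; triplicate, repeated 3 or 4 times with PBMCs from different donors; means reported.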

[5] = tested on: Human immunodeficiency virus 1; test: Inhibition of replication of R5 HIV1 HKW in PMBC; assay type: functional, organism-based; conditions: Human immunodeficiency virus 1, HKW; in short: as §1
[6] = tested on: Human immunodeficiency virus 1; test: Inhibition of replication of R5 HIV1 HNK in PMBC; assay type: functional, organism-based; conditions: Human immunodeficiency virus 1, HNK; in short: as §1
[7] = tested on: Human immunodeficiency virus 1; test: Inhibition of replication of R5 HIV1 HTN in PMBC; assay type: functional, organism-based; conditions: Human immunodeficiency virus 1, HTN; in short: as §1
[8] = tested on: Human immunodeficiency virus 1; test: Inhibition of replication of R5 HIV1 HHA in PMBC; assay type: functional, organism-based; conditions: Human immunodeficiency virus 1, HHA; in short: as §1
[9] = tested on: Human immunodeficiency virus 1; test: Inhibition of replication of R5 HIV1 KK in PMBC; assay type: functional, organism-based; conditions: Human immunodeficiency virus 1, KK; in short: as §1
[10] = Plasma concentration in Sprague-Dawley rat after 5 min at 1 mg/kg, iv; assay type: ADME, organism-based; set-up: dose 1 mg/kg, route intravenous
In short: (§2)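 Blood was drawn at set times (rat tail vein, dog cephalic vein, monkey femoral vein) and spun to plasma. Plasma was run on C8 HPLC, 1-min fractions counted by liquid scintillation.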

[11] = Plasma concentration in Beagle dog after 5 min at 1 mg/kg, iv; assay type: ADME, organism-based, Canis lupus familiaris; set-up: dose 1 mg/kg, route intravenous; in short: as §2
[12] = Plasma concentration in cynomolgus monkey after 5 min at 1 mg/kg, iv; assay type: ADME, organism-based, Macaca fascicularis; set-up: dose 1 mg/kg, route intravenous; in short: as §2
[13] = AUC (0-24h) in Sprague-Dawley rat at 1 mg/kg, iv; assay type: ADME, organism-based; set-up: time < 24 hr, dose 1 mg/kg, route intravenous; conditions: plasma; in short: as §2
[14] = AUC (0-24h) in Beagle dog at 1 mg/kg, iv; assay type: ADME, organism-based, Canis lupus familiaris; set-up: time < 24 hr, dose 1 mg/kg, route intravenous; conditions: plasma; in short: as §2
[15] = AUC (0-24h) in cynomolgus monkey at 1 mg/kg, iv; assay type: ADME, organism-based, Macaca fascicularis; set-up: time < 24 hr, dose 1 mg/kg, route intravenous; conditions: plasma; in short: as §2
[16] = Half life in Sprague-Dawley rat plasma at 1 mg/kg, iv; assay type: ADME, organism-based; set-up: dose 1 mg/kg, route intravenous; in short: as §2
[17] = Half life in Beagle dog plasma at 1 mg/kg, iv; assay type: ADME, organism-based, Canis lupus familiaris; set-up: dose 1 mg/kg, route intravenous; in short: as §2
[18] = Half life in cynomolgus monkey plasma at 1 mg/kg, iv; assay type: ADME, organism-based, Macaca fascicularis; set-up: dose 1 mg/kg, route intravenous; in short: as §2
[19] = Cmax in Sprague-Dawley rat plasma at 3 mg/kg, po; assay type: ADME, organism-based; set-up: dose 3 mg/kg, route oral
[20] = Cmax in Beagle dog plasma at 3 mg/kg, po; assay type: ADME, organism-based, Canis lupus familiaris; set-up: dose 3 mg/kg, route oral
[21] = Tmax in Sprague-Dawley rat plasma at 3 mg/kg, po; assay type: ADME, organism-based; set-up: dose 3 mg/kg, route oral
[22] = Tmax in Beagle dog plasma at 3 mg/kg, po; assay type: ADME, organism-based, Canis lupus familiaris; set-up: dose 3 mg/kg, route oral
[23] = Tmax in cynomolgus monkey plasma at 3 mg/kg, po; assay type: ADME, organism-based, Macaca fascicularis; set-up: dose 3 mg/kg, route oral
[24] = Cmax in cynomolgus monkey plasma at 3 mg/kg, po; assay type: ADME, organism-based, Macaca fascicularis; set-up: dose 3 mg/kg, route oral
[25] = AUC (0-24h) in Sprague-Dawley rat at 3 mg/kg, po; assay type: ADME, organism-based; set-up: time < 24 hr, dose 3 mg/kg, route oral; conditions: plasma
[26] = AUC (0-24h) in Beagle dog at 3 mg/kg, po; assay type: ADME, organism-based, Canis lupus familiaris; set-up: time < 24 hr, dose 3 mg/kg, route oral; conditions: plasma
[27] = AUC (0-24h) in cynomolgus monkey at 3 mg/kg, po; assay type: ADME, organism-based, Macaca fascicularis; set-up: time < 24 hr, dose 3 mg/kg, route oral; conditions: plasma
[28] = Bioavailability in Sprague-Dawley rat at 3 mg/kg, po; assay type: ADME, organism-based; conditions: in vivo
[29] = Bioavailability in Beagle dog at 3 mg/kg, po; assay type: ADME, organism-based, Canis lupus familiaris; conditions: in vivo
[30] = Bioavailability in cynomolgus monkey at 3 mg/kg, po; assay type: ADME, organism-based, Macaca fascicularis; conditions: in vivo
[31] = target: T2, C-C chemokine receptor type 1 (Homo sapiens, UniProt P32246); test: Displacement of [125I]RANTES from CCR1 expressed in CHO cells; assay type: cell-based
T2 sequence (P32246 whole entry): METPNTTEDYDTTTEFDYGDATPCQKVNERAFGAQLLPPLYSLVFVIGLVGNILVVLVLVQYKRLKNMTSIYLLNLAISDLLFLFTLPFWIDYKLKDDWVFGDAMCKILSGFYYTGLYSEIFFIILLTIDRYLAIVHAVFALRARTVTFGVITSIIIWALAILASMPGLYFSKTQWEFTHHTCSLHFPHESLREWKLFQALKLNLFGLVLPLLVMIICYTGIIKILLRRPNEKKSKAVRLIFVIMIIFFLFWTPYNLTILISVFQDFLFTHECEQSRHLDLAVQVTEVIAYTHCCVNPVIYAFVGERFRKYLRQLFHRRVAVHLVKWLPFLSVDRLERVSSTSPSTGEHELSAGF
In short: (§3)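 CHO cells stably expressing the named chemokine receptor were incubated with the [125I]-labelled ligand (RANTES for CCR5 and CCR1, eotaxin for CCR3, TARC for CCR4) and varying compound concentrations. IC50 for inhibition of ligand binding is the mean of triplicate measurements.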

[32] = target: T3, C-C chemokine receptor type 3 (Homo sapiens, UniProt P51677); test: Displacement of [125I]eotaxin from CCR3 expressed in CHO cells; assay type: cell-based; in short: as §3
T3 sequence (P51677 whole entry): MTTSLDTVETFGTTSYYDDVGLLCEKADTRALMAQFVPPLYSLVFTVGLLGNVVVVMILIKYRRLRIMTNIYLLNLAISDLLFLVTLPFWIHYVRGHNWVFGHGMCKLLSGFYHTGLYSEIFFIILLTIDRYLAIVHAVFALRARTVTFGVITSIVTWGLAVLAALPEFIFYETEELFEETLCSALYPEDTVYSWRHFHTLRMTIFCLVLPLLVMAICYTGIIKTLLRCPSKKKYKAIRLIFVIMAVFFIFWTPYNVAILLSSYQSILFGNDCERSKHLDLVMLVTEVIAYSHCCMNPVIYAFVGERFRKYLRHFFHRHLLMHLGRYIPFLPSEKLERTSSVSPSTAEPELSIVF

[33] = target: T4, C-C chemokine receptor type 4 (Homo sapiens, UniProt P51679); test: Displacement of [125I]TARC from CCR4 expressed in CHO cells; assay type: cell-based; in short: as §3
T4 sequence (P51679 whole entry): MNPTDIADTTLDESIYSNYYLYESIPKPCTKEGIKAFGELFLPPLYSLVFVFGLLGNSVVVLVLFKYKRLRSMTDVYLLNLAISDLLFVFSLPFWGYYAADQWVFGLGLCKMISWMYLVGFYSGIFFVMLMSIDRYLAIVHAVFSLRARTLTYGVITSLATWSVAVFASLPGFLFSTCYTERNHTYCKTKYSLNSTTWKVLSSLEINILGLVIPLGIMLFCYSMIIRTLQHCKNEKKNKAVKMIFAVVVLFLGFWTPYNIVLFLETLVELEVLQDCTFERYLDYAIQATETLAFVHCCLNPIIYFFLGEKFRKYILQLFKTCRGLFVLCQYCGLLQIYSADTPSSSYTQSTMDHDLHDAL

[34] = target: T5, C-C chemokine receptor type 7 (Homo sapiens, UniProt P32248); test: Displacement of [125I]MIP-3beta from CCR7 expressed in CHO cells; assay type: cell-based
T5 sequence (P32248 whole entry): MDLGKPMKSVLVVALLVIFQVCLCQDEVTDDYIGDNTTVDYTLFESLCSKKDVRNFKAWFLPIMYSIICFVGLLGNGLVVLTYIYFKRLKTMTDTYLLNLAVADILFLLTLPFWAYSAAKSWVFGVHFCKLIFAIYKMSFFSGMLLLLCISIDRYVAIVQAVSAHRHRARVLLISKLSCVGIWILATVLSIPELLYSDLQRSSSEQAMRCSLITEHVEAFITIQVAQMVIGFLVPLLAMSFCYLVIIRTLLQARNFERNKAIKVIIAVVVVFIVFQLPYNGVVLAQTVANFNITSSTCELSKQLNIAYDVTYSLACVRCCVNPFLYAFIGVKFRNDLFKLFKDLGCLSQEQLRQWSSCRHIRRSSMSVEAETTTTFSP
In short: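 CHO cells stably expressing CCR7, run in the same way as the CCR5 binding assay. Binding of [¹²⁵I]-MIP-3β was measured across a range of test compound concentrations. IC50 is the concentration that inhibits ligand binding by 50%, reported as the mean of triplicate measurements.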

## CCCCOCCOc1ccc(-c2ccc3c(c2)C=C(C(=O)Nc2ccc([S+]([O-])Cc4cncn4CCC)cc2)CCN3CC(C)C)cc1 (configuration not stated)
[1]
  IC90: 860 nM
[2]
  IC50: 1.9 nM

## CCCCOCCOc1ccc(-c2ccc3c(c2)/C=C(/C(=O)Nc2ccc([S@@+]([O-])Cc4cncn4CCC)cc2)CCCCCN3CC(C)C)cc1
[2]
  IC50: 67 nM

## CCCCOCCOc1ccc(-c2ccc3c(c2)/C=C(/C(=O)Nc2ccc([S@@+]([O-])Cc4cncn4CCC)cc2)CCCN3CCC)cc1
[2]
  IC50: 1.7 nM
[3]
  inhibition: 72%

## CCCCOCCOc1ccc(-c2ccc3c(c2)/C=C(/C(=O)Nc2ccc([S@@+]([O-])Cc4nncn4CCC)cc2)CCCN3CC(C)C)cc1
[1]
  IC90: 10 nM
[2]
  IC50: 2.4 nM

## CCCCOCCOc1ccc(-c2ccc3c(c2)/C=C(/C(=O)Nc2ccc([S@@+]([O-])Cc4cncn4CCC)cc2)CCCN3Cc2cnn(C)c2)cc1
[1]
  IC90: 11 nM
[2]
  IC50: 1.7 nM

## CCCCOCCOc1ccc(-c2ccc3c(c2)/C=C(/C(=O)Nc2ccc([S@@+]([O-])Cc4nncn4CCC)cc2)CCCN3CCC)cc1
[2]
  IC50: 2.2 nM

## CCCCOCCOc1ccc(-c2ccc3c(c2)/C=C(/C(=O)Nc2ccc([S@@+]([O-])Cc4cncn4CCC)cc2)CCCCN3CC(C)C)cc1
[1]
  IC90: 19 nM
[2]
  IC50: 6.8 nM

## CCCCOCCOc1ccc(-c2ccc3c(c2)/C=C(/C(=O)Nc2ccc([S@@+]([O-])Cc4cncn4CCC)cc2)CCCCCN3CCC)cc1
[2]
  IC50: 25 nM

## CCCCOCCOc1ccc(-c2ccc3c(c2)/C=C(/C(=O)Nc2ccc([S@@+]([O-])Cc4cncn4CCC)cc2)CCCCN3CCC)cc1
[2]
  IC50: 4.7 nM

## CCCCOCCOc1ccc(-c2ccc3c(c2)/C=C(/C(=O)Nc2ccc([S@@+]([O-])Cc4cncn4CCC)cc2)CCCN3CC(C)C)cc1.CS(=O)(=O)O [CENICRIVIROC MESYLATE]
[4]
  IC50: 0.07 nM
  IC90: 0.31 nM
[5]
  IC50: 0.049 nM
  IC90: 0.16 nM
[6]
  IC50: 0.087 nM
  IC90: 0.36 nM
[7]
  IC50: 0.089 nM
  IC90: 0.32 nM
[8]
  IC50: 0.024 nM
  IC90: 0.13 nM
[1]
  IC90: 0.81 nM
[9]
  IC50: 0.043 nM
  IC90: 0.19 nM
[10]
  concentration at 5 min: 8020 ng/mL
[11]
  concentration at 5 min: 2320 ng/mL
[12]
  concentration at 5 min: 3110 ng/mL
[13]
  AUC(0-t) at 24 h: 7610 ng·h/mL
[14]
  AUC(0-t) at 24 h: 2310 ng·h/mL
[15]
  AUC(0-t) at 24 h: 1450 ng·h/mL
[16]
  half-life: 4.85 h
[17]
  half-life: 5.04 h
[18]
  half-life: 6.09 h
[19]
  Cmax: 485 ng/mL
[20]
  Cmax: 570 ng/mL
[21]
  Tmax: 1.3 h
[22]
  Tmax: 2.7 h
[23]
  Tmax: 2 h
[24]
  Cmax: 116 ng/mL
[25]
  AUC(0-t) at 24 h: 2320 ng·h/mL
[26]
  AUC(0-t) at 24 h: 6010 ng·h/mL
[27]
  AUC(0-t) at 24 h: 670 ng·h/mL
[28]
  bioavailability: 10.2%
[29]
  bioavailability: 88.5%
[30]
  bioavailability: 15.6%
[31]
  IC50: > 10000 nM
[32]
  IC50: 2400 nM
[33]
  IC50: 1100 nM
[34]
  IC50: > 10000 nM
